Tested on: MS2 coat protein
Experiment: apparent Kd, MS2 coat protein; higher = weaker binding; RNA-MaP array; FMN 200 µM where present
Outline: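 Binding was read on Illumina sequencing-chip clusters where stalled E. coli RNA polymerase had transcribed each design. A titration of SNAP-549-labelled MS2 coat protein began at 0.7 or 1.5 nM and doubled to 3 µM, once without ligand and once with constant ligand, in 100 mM Tris-HCl pH 7.5, 80 mM KCl, 4 mM MgCl2, BSA, DTT, yeast tRNA and Tween-20. The apparent Kd is the median of filtered per-cluster binding-curve fits, based on green signal normalised to red-channel RNA signal and control-cluster median Fmax.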

[1] = designed as: ON switch for flavin mononucleotide, no ligand
[2] = ligand present: flavin mononucleotide, designed as: ON switch for flavin mononucleotide
[3] = designed as: OFF switch for flavin mononucleotide, no ligand
[4] = ligand present: flavin mononucleotide, designed as: OFF switch for flavin mononucleotide

Sequence	apparent Kd [1] [nM]	apparent Kd [2] [nM]	apparent Kd [3] [nM]	apparent Kd [4] [nM]
GACUCGCGCACAGGAUAUCCACAGAGCGGACGUGGAGAAGGGUGACAUGAGGAUCACCCAUGUACGUGAGUCUAGAUCACUUCC	52.4	31	–	–
GAAAAACAUGAGGAUCACCCAUGUAGAAAUAUGGGAGGAUAUACAAAGACGAAAGUCAAAGUAGAAGGCCUAAAAG	125	31	–	–
CUGAUGUGAGGAUAUGUGAUCUGCCUUCUAUAUAGAUGAUUACAGAAGGCACAUGAGGAUCACCCAUGUAGAUC	–	–	74.7	62.6
GCGUCGAGUGUGAGGAUAUGCUGGUCCUUGGAUCAGCAGAAGGCACAUGAGGAUCACCCAUGUGAAUACGAUGC	–	–	21.7	136
AGAAACUACGAGAAGGACAUGAGGAUCACCCAUGUUUCCACUUAGUGGCAUGUAGGAUAUCGUAGUUUCAGGAUCGUGAGAUCA	–	–	5.58	16.6
AUAAUUAUAUAUUUCCCAAGAAUCAGAAGGCGUUACAUGAGGAUCACCCAUGUUUUGUAUAGUAACGAGGAUAUGAUAUGGAAA	–	–	16.3	14.5
UUUAUUUCGGCAGGAUAUACAUGUAUAUAUAUUUCUUUAUAUCUUAUUACAUGAGGAUCACCCAUGUAGAAGGGCCUUCUUAUC	–	–	47.7	46
AUUAAUUAAUUAAUACAUGAGGAUCACCCAUGUAAUAAGAUCAAGGAUAUCAGCUCGAAUAGAGCUGAGAAGGUGAUCACAUGU	555	226	–	–
UGGUACAUCAUAGGAUAUCGUGUGUAAACAUGAGGAUCACCCAUGUCAUCCGAGAGUAUGUCGACCGAGAAGGGUGAUGUACCU	45.4	72.7	–	–
GUAGCAUGAUUAGGAUAUUCAGCGAGUAGAUUGACAUGAGGAUCACCCAUGUGGCGAAAGCCGAGGGAGAAGGGAUGAUGCUAC	34.9	25	–	–
CGAUCACAUGUCAGGAUAUGCGAGCUUGUAUCGCCGUAGAAGGGACAUGAGGAUCACCCAUGUCCGAUCAUUCG	–	–	28.3	52.1
UUGGACGUCGUAGGAUAUGUAGGAUAUUCCUACAUGAGGAUCACCCAUGUUGACAUGGAAGAAGGACAGAAGGACGAUGUCCAU	566	14.2	–	–
AAACCACAUGAGGAUCACCCAUGUGAGGAUAUGAUACUAUGUACUUCGGUACAUAGUAUCAGAAGGCAUGUGGA	–	–	180	130
GGUGCGUUUGUGAGGAUAUGCUGGUCCUUGGUUCAGCAGAAGGCACAUGAGGAUCACCCAUGUGGUGUCGUACC	–	–	240	28
UGAACCCAUGUUAGGAUAUCAGGCCGAGGAAGUUCUGAGAAGGGACAUGAGGAUCACCCAUGUAUAAAAGAAAC	–	–	70.6	41.8
UAUAUAUAGUAAGGAUAUGUAUUUAUUUCAUAAACAGAAGGUACUGACAUGAGGAUCACCCAUGUUUUAGUGUGGGCAUGUAGA	–	–	81.8	121
UUUAAACAUGAGGAUCACCCAUGUCGUUCAAAUCAAGGAUAUCAAGCGUGUGAGCACACUUGAGAAGGUGAAGCUC	31	60.8	–	–
AUUUUACAUGAGGAUCACCCAUGUUUUGGUGGGUCAGGAUAUAGAUCGGAUGAGUUCUGGCUAGAAGGGACAUAUA	75.9	66.4	–	–
AUAUUGUGAGGAUAUGAACUUAGUAUCGAAAGUUACUAAGUUCAGAAGGCACAUGAGGAUCACCCAUGUUUCUC	–	–	72.1	972
UCGUGAAGGACAGGAUAUGGACAUGAGGAUCACCCAUGUACAUGGGAAUAUAUACUGCAUUUAUACUAGAAGGGUUACAUAAAU	–	–	12.8	11.2
UUUAUUAAACAAGGAUAUCAUUUGUGUACAAGUUUUACAUGAGGAUCACCCAUGUUAAAUGGUUUUGAGAAGGUGUUUAGAAUU	34.2	25.2	–	–
GUCAGCUCGUGAGGAUAUACAACACUGCUUCGGCACUGUAUUAAGAUCACAUGAGGAUCACCCAUGUAGAAGGCACGAGCUGAU	–	–	8.62	104
AAGAAGUCAGGAUAUCCAUGGCGGCACUUGCGUGGUGGCGUGGAGAAGGGACAUGAGGAUCACCCAUGUAAAGC	–	–	47.1	32.8
AUUUUUAAGGUAGGAUAUAGUAUAAUGAUUUAAUUAGAAGGAUCUCACAUGAGGAUCACCCAUGUAAUAGGAUUACCCAUGUAU	–	–	27.8	22.7
CCGUUACAUGAGGAUCACCCAUGUGAGGAUAUCGGUGUGACUGGCAGCGUGCGGGACUCGAGAAGGCACUGGGC	–	–	71.2	87.9
UAUUUACAUGAGGAUCACCCAUGUCAGGAUAUGCUUCUAUCGUCGAAAGACGAUAGUUGCAGAAGGGACAAUAU	–	–	58.6	106
CUCAAACAUGAGGAUCACCCAUGUGUUGUCAUGGGAGGAUAUCUAAGUUCAUUGUAUUCGGGAGAAGGCCUAUGUC	503	46.5	–	–
GUACAUACAAAGUUACAUGAGGAUCACCCAUGUUUAUUGGGAAGAAGGGUAACAUUAUUAGAUAUAUAGGAUAUUUCACAAUUG	718	387	–	–

Sequence	apparent Kd [1] [nM]	apparent Kd [2] [nM]	apparent Kd [3] [nM]	apparent Kd [4] [nM]
AUAAUGAGAGGAUAUACAUGAGGAUCACCCAUGUUAUUAUCACGUCGUGCUCCAUUACGUAGAAGGCUCAUUUA	–	–	22	84.1
GCCUAGCUAGGAUAUACCCAGGGUUUGUUCUCUAACGACACACAUGAGGAUCACCCAUGUAGAAGGAGCCGGGA	–	–	47.2	41.4
CAGUACUGUCGAGAGGAUAUGCGGUGAUGGACAUGAGGAUCACCCAUGUUAGCGACAGCAUCACGGCAGAAGGCUCUACUGCUGC	47.9	17.2	–	–
AAAUCCGCUGAGGAUAUUAUGAGUGAGAGCUCAUGAGAAGGCGGUACAUGAGGAUCACCCAUGUCUAUGGGCAA	–	–	419	292
GAUGUAUUCGUAGGAUAUCCGUCGCCACCGUGUGGAGAAGGACGAACAUGAGGAUCACCCAUGUAUCAUGGUGUGGACGCUUUC	–	–	287	315
GUAGCAUACCGAGGAUAUUCAUACGGGAAACCGACAUGAGGAUCACCCAUGUGGCGAAAGCCUUGGGAGAAGGCGGAAUGCUAC	691	24.8	–	–
CUGUGACGGUGCGCAAGUGUACGUAGAAGGGUCACAUGAGGAUCACCCAUGUGGGCCUGCGAGUGACAGGAUAUACGUGCGUGC	–	–	6.39	12.4
UACUAUAAGGAGGAUAUCGUAUCGGAGACGAUACGAGAAGGCUUAACAUGAGGAUCACCCAUGUUCUUCAAUAU	–	–	15.3	18.3
AGGUCGAGUGUGAGGAUAUUGACCGGACGACCCAUCGAGAAGGCACAUGAGGAUCACCCAUGUGAUUCAGCUCA	–	–	15	17.1
GAGGACUGAUAAUAAUGUAGAAAUACAUGAGGAUCACCCAUGUAGGAUAUCGUCAGGAAUACUGACGAGAAGGACAUACAGUCC	–	–	16	23.2
AGUGUGUGGCAGGAUAUGCGAUUUGUAGGUGUUGCAGAAGGGUCUACAUGAGGAUCACCCAUGUGUGCGGUUGA	–	–	283	570
UGCAUGGUAGGAUAUACGGAACAUUAGGGUUUGUUAUGUAGACAUGAGGAUCACCCAUGUAGAAGGGCCGUGCU	–	–	37.9	60.8
AAAAAGGCAGGAUAUACAUGAGGAUCACCCAUGUAAAGAAAAGAAAGAUCCAAAGAAAGUAGAAGGGCCAAAAA	–	–	74.8	286
UGGUACUAGGGAGGAUAUGGGAAGAUACAUGAGGAUCACCCAUGUUUAAGAAUGCCGAGAGGCGACUAGAAGGCCCUAGUACCU	311	15.3	–	–
AAUUUAAUACAUGAGGAUCACCCAUGUAAUACUAGUAAGAUCUAGGAUAUCAGCUCGAUUAGAGCUGAGAAGGAGAUCACAUGU	92.9	27.9	–	–
CACAGGGAUUCAGGAUAUAUUAGCCGAGGCCGCGUAGAAGGGAAAUCCUGACAUGAGGAUCACCCAUGUUGACCCGCCUUCCAU	52.8	62.5	–	–
AAAGUAAACGAAGGAUAUGGUUACAUGAGGAUCACCCAUGUAAUGGUUGUGAUAUUGAUUAAGUUCCAGAAGGUCGUAUACAUA	–	–	199	371
GGUCGAAAGUAAGGAUAUGCCUAGGAAACCUAGGCAGAAGGUACAUGAGGAUCACCCAUGUUAACGCAAAGCGAAUAAACGACC	–	–	18.6	27.4
CCGUCAAUCGAGAAGGGCCUAUGUGCUACACCGGCAGGAUAUCGACAUGAGGAUCACCCAUGUUGGCGAUCCUUUUUGGCGGAC	–	–	135	36.5
GUCAGCUCGUGAGGAUAUACAUGUGCUGGAUACAGCACUAUUAUGUUCACAUGAGGAUCACCCAUGUAGAAGGCACGAGCUGAU	–	–	16.2	21.7
AGUAUACAUGAGGAUCACCCAUGUCAGUAACUGACAGGAUAUGCGUUGCAUCACUGUAAUGCAGAAGGGUCUUGUA	507	115	–	–
UUCAGACAUGAGGAUCACCCAUGUGAGGAUAUGAUGCAGCAGUGGUCUACGCUGUGCAUCAGAAGGCACAUGUG	–	–	140	32.7
ACAUUUAAUACAGGAUAUGUUAGUAUACAGUUGAUUGGUUAUUACAUUAUAACAGAAGGGUAGAACAUGAGGAUCACCCAUGUA	153	73.2	–	–
UUAAUAUAUCAGGAUAUGAUUAUAUGUGUUGAAUCAGAAGGGAUAACAUGAGGAUCACCCAUGUUGUGGAGUGA	–	–	69.3	206
UAUAACAUGAGGAUCACCCAUGUGGUCGUCGUGGCCCUGUGACAGGAUAUCGGAGUUGGAGCAUACGAGAAGGGUUACGCGGCC	–	–	10.5	12.4
GGAGCAUACAUUAACAUGAGGAUCACCCAUGUCAAAAGACAUGAGGAUAUGGAUCCGAAAAGGAUCCAGAAGGCAUGGUGCUCC	173	11.5	–	–
GACGCUGACCGAGGAUAUACAAUAAAACAACAAACACCUCGUGUCAGAACAUGAGGAUCACCCAUGUAGAAGGCGGCAGGUCUA	–	–	48.6	127

— the EternaBench riboswitch data
